Data set [1] is described as follows: Prodrug conversion in dog primary hepatocytes assessed as 2'-deoxy-2'-spirooxetane uridine triphosphate level per million cells at 2 uM after 4 hrs using radiolabelled compound by LC-MS/MS analysis. Type of data set: ADME, cell-based, Canis lupus familiaris, Hepatocyte. The essentials: (§1)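 Study A: fresh primary hepatocyte cultures from mouse, rat, dog and human incubated with tritiated prodrug at 2 or 62.5 µM for 4 or 24 h. Triphosphate in cell lysates reported as pmol/million hepatocytes. Duplicate or single measurements.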

The subject of data set [2] is Hepatocyte. The data set can be described thus: Prodrug conversion in human primary hepatocytes assessed as 2'-deoxy-2'-spirooxetane uridine triphosphate level per million cells at 2 uM after 4 hrs using radiolabelled compound by LC-MS/MS analysis. The class given is ADME, cell-based. The essentials: as §1
Data set [3] can be described thus: Prodrug conversion in dog primary hepatocytes assessed as 2'-deoxy-2'-spirooxetane uridine triphosphate level per million cells at 62.5 uM after 4 hrs using radiolabelled compound by LC-MS/MS analysis. The class given is ADME, cell-based, Canis lupus familiaris, Hepatocyte. The essentials:
as §1

Data set [4] concerns Hepatocyte. In words: Prodrug conversion in mouse primary hepatocytes assessed as 2'-deoxy-2'-spirooxetane uridine triphosphate level per million cells at 2 uM after 4 hrs using radiolabelled compound by LC-MS/MS analysis. Type of data set: ADME, cell-based. The essentials: as §1
Data set [5] can be described thus: Drug metabolism in dog primary hepatocytes assessed as 1-[(4aR,6R,7R,7aR)-2-hydroxy-2-oxidodihydro-4H-spiro[furo[3,2-d][1,3,2]dioxaphosphinine-7,2'-oxetan]-6-yl]pyrimidine-2,4(1H,3H)-dione formation at 2 to 62.5 uM after 4 hrs using radiolabelled compound by LC-MS/MS analysis. The class given is ADME, cell-based, Canis lupus familiaris, Hepatocyte. The essentials:
(§2)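 Study A: primary cultured hepatocytes (mouse, rat, dog, human) incubated with 2 or 62.5 µM 5'-[3H]-labelled prodrug for 4 and 24 h. Cell lysates were analysed for triphosphate. Supernatants were protein-precipitated and profiled by HPLC with radioactivity detection. Cyclic monophosphate was also assessed by LC/MS/MS.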

Data set [6] relates to Hepatocyte. In words: Prodrug conversion in rat primary hepatocytes assessed as 2'-deoxy-2'-spirooxetane uridine triphosphate level per million cells at 62.5 uM after 24 hrs using radiolabelled compound by LC-MS/MS analysis. The class given is ADME, cell-based. The essentials: as §1
A short description of data set [7]: Drug metabolism in dog primary hepatocyte supernatant assessed as 1-((4R,5R,7R,8R)-8-hydroxy-7-(hydroxymethyl)-1,6-dioxaspiro[3.4]octan-5-yl)pyrimidine-2,4(1H,3H)-dione formation at 2 to 62.5 uM after 4 to 24 hrs using radiolabeled compound by HPLC analysis. Type of data set: ADME, cell-based, Canis lupus familiaris. To be noted: hepatocytes. The essentials:
as §2

Data set [8] relates to Hepatocyte. The data set can be described thus: Prodrug conversion in mouse primary hepatocytes assessed as 2'-deoxy-2'-spirooxetane uridine triphosphate level per million cells at 2 uM after 24 hrs using radiolabelled compound by LC-MS/MS analysis. Type of data set: ADME, cell-based. The essentials: as §1
In data set [9] the test system is Liver. The data set can be described thus: Cmax in mouse liver assessed as 2'-deoxy-2'-spirooxetane uridine triphosphate at 50 mg/kg, po. The note with it: in vivo. Set-up: dose 50 mg/kg, route oral. The class given is ADME, organism-based.
Data set [10] deals with Hepatocyte. The data set can be described thus: Prodrug conversion in human hepatocytes assessed as 2'-deoxy-2'-spirooxetane uridine triphosphate formation in presence of PDE4 inhibitor rolipram by LC-MS/MS analysis. The class given is ADME, cell-based.
Data set [11] in a line: Ratio of AUC (0 to last) in rat liver to AUC (0 to last) in rat plasma. The class given is ADME. The essentials:
(§3)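 Single oral dose of 50 mg/kg in 20% HP-β-cyclodextrin. Prodrug and triphosphate measured in plasma and liver over time (tlast 6–30 h). Half-life, Cmax, tmax and AUC0-last derived; liver/plasma ratio taken from AUC0-last. Prodrug data pooled from two independent studies.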

Data set [12] concerns Hepatocyte. In words: Drug level in human hepatocytes treated with JNJ-54257099 in presence of CYP2C8 and CYP2C9 inhibitor montelukast by LC-MS/MS analysis. Type of data set: ADME, cell-based.
The test system of data set [13] is Hepatocyte. The data set can be described thus: Drug metabolism in human hepatocytes assessed as ((4R,5R,7R,8R)-5-(2,4-dioxo-3,4-dihydropyrimidin-1(2H)-yl)-8-hydroxy-1,6-dioxaspiro[3.4]octan-7-yl)methyl dihydrogen phosphate formation in presence of CYP3A4 inhibitor ketoconazole by LC-MS/MS analysis. The class given is ADME, cell-based.
A short description of data set [14]: Ratio of AUC (0 to last) in dog liver to AUC (0 to last) in dog plasma. Type of data set: ADME, Canis lupus familiaris. The essentials: as §3
The test system of data set [15] is Hepatocyte. In words: Prodrug conversion in mouse cryopreserved hepatocytes assessed as 2'-deoxy-2'-spirooxetane uridine triphosphate level per million cells at 10 uM after 8 hrs by LC-MS/MS analysis. Type of data set: ADME, cell-based. The essentials:
(§4)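 Plated cryopreserved hepatocytes (study B) incubated with 10 µM unlabeled prodrug for 2, 8 or 24 h. Triphosphate measured in cell lysates and expressed as pmol/million hepatocytes. Quantification limit 2 ng/10^6 cells.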

Data set [16] relates to Hepatocyte. In words: Drug metabolism in human hepatocytes assessed as ((4R,5R,7R,8R)-5-(2,4-dioxo-3,4-dihydropyrimidin-1(2H)-yl)-8-hydroxy-1,6-dioxaspiro[3.4]octan-7-yl)methyl dihydrogen phosphate formation in presence of CYP2C8 and CYP2C9 inhibitor montelukast by LC-MS/MS analysis. The class given is ADME, cell-based.
The test system of data set [17] is Hepatocyte. The data set can be described thus: Drug metabolism in human hepatocytes assessed as ((4R,5R,7R,8R)-5-(2,4-dioxo-3,4-dihydropyrimidin-1(2H)-yl)-8-hydroxy-1,6-dioxaspiro[3.4]octan-7-yl)methyl dihydrogen phosphate formation in presence of pan-CYP inhibitor 1-ABT by LC-MS/MS analysis. Type of data set: ADME, cell-based.
Data set [18] has as its system Hepatocyte. The data set can be described thus: Drug metabolism in human hepatocytes assessed as ((4R,5R,7R,8R)-5-(2,4-dioxo-3,4-dihydropyrimidin-1(2H)-yl)-8-hydroxy-1,6-dioxaspiro[3.4]octan-7-yl)methyl dihydrogen phosphate formation in presence of PDE4 inhibitor rolipram by LC-MS/MS analysis. The class given is ADME, cell-based.
Data set [19] can be described thus: Prodrug conversion in dog cryopreserved hepatocytes assessed as 2'-deoxy-2'-spirooxetane uridine triphosphate level per million cells at 10 uM after 24 hrs by LC-MS/MS analysis. The class given is ADME, cell-based, Canis lupus familiaris, Hepatocyte. The essentials:
as §4

Data set [20] deals with Hepatocyte. The data set can be described thus: Prodrug conversion in human cryopreserved hepatocytes assessed as 2'-deoxy-2'-spirooxetane uridine triphosphate level per million cells at 10 uM after 8 hrs by LC-MS/MS analysis. The class given is ADME, cell-based. The essentials:
as §4

Data set [21] relates to Liver. In words: Cmax in dog liver assessed as 2'-deoxy-2'-spirooxetane uridine triphosphate at 50 mg/kg, po. Set-up: dose 50 mg/kg, route oral. The note with it: in vivo. Type of data set: ADME, organism-based, Canis lupus familiaris.
Data set [22] has as its system Hepatocyte. The data set can be described thus: Drug level in human hepatocytes in presence of CYP3A4 inhibitor ritonavir by LC-MS/MS analysis. The class given is ADME, cell-based.
In data set [23] the test system is Liver. In words: Tlast in mouse liver assessed as 2'-deoxy-2'-spirooxetane uridine triphosphate at 50 mg/kg, po. The class given is ADME, organism-based. The note with it: in vivo. The essentials:
(§5)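 Single oral dose of 50 mg/kg formulated in 20% HP-β-cyclodextrin. Prodrug and its triphosphate were measured in plasma and liver (ng/mL or ng/g) over time, and Cmax, tmax, AUC, tlast and t1/2 were derived. For some analytes, data from two independent studies are reported.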

A further data set addresses Cytochrome P450 3A4 (Homo sapiens, UniProt P08684). The data set can be described thus: Drug metabolism in baculovirus infected insect cell microsomes expressing human CYP3A4 assessed as CYP3A4-mediated intrinsic clearance per pmol CYP3A4 at 22.7 uM. Type of data set: ADME. To be noted: recombinant enzyme. The essentials:
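Incubation at 22.7 µM with human CYP3A4 supersomes. Intrinsic clearance (µL/min.pmol P450) and half-life (min) were determined.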

Data set [24] can be described thus: Tmax in dog plasma at 50 mg/kg, po. Type of data set: ADME, organism-based, Canis lupus familiaris. The essentials: as §5
A short description of data set [25]: AUC (0 to last) in mouse plasma at 50 mg/kg, po. The class given is ADME, organism-based. The arrangement: dose 50 mg/kg, route oral, time 0 - last. The essentials:
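Oral dose 50 mg/kg, formulated in 20% HP-β-cyclodextrin. Prodrug and triphosphate were measured in plasma and liver (ng/mL or ng/g). Parameters derived were Cmax, tmax, AUC0-last, AUC0-inf and t1/2. Some prodrug data come from two independent studies.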

We go through two compounds from ChEMBL document CHEMBL3826882, “Discovery of 1-((2R,4aR,6R,7R,7aR)-2-Isopropoxy-2-oxidodihydro-4H,6H-spiro[furo[3,2-d][1,3,2]dioxaphosphinine-7,2'-oxetan]-6-yl)pyrimidine-2,4(1H,3H)-dione (JNJ-54257099), a 3'-5'-Cyclic Phosphate Ester Prodrug of 2'-Deoxy-2'-Spirooxetane Uridine Triphosphate Useful for HCV Inhibition” (J Med Chem, 2016).

Each structure is given as a SMILES string. Bounds are passed on as bounds.

Chain of Cytochrome P450 3A4 (P08684 whole entry): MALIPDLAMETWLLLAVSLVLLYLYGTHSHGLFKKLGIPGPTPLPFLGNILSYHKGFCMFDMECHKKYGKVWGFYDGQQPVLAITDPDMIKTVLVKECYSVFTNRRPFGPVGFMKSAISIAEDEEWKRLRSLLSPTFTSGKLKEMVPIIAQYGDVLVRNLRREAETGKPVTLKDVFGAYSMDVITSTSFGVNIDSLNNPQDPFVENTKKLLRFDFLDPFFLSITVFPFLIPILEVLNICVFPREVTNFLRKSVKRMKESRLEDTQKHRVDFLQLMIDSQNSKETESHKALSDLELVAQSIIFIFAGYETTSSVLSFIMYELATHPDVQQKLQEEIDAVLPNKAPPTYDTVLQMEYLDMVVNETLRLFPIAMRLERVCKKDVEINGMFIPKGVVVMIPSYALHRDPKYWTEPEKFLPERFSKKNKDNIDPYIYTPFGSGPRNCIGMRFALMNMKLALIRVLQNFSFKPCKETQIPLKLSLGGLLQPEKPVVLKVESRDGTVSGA

Turning to `[3H]C1O[P@](=O)(OC(C)C)O[C@@H]2[C@@H]1O[C@@H](n1ccc(=O)[nH]c1=O)[C@@]21CCO1` (stereo partly specified), the Drug metabolism in [1] is listed as 0.005 pmol; in the data set on Hepatocyte [2] it was 0.023 pmol; in data set [3] it was 0.035 pmol; in the data set with Hepatocyte [4], 0.063 pmol; in data set [5], “metabolite_detected”; with Hepatocyte [6], 0.39 pmol. Also, the Drug metabolism entry is recorded as “metabolite_detected” in [7] and 0.049 pmol with Hepatocyte [8].

Regarding `CC(C)O[P@@]1(=O)OC[C@H]2O[C@@H](n3ccc(=O)[nH]c3=O)[C@@]3(CCO3)[C@@H]2O1`, the Cmax in the data set on Liver [9] was 13633 ng/g; with Liver [21] it was 46600 ng/g. For the same compound, the Drug metabolism entry with Hepatocyte [10] is “metabolite_notdetected”; in the data set with Hepatocyte [13], “metabolite_notdetected”; in the data set on Hepatocyte [15], 0.95 pmol; with Hepatocyte [16] it was “metabolite_detected”; in the data set with Hepatocyte [17], “metabolite_notdetected”; in the data set with Hepatocyte [18], “metabolite_detected”. For the same compound, the Drug metabolism is listed as < 2 ng in data set [19] and 0.172 pmol in the data set with Hepatocyte [20]. The figures for the Kp in [11] and in data set [14] were 0.34 and 1.4, respectively. Also, the Drug uptake entry in the data set on Hepatocyte [12] and in the data set with Hepatocyte [22] was “Active” each time. The Tlast in the data set with Liver [23] is 24 h. Further, the CL on Cytochrome P450 3A4 is 0.058 µL/min. Moreover, in data set [24], the Tmax was 1.5 h. The AUC(0-t) in data set [25] worked out at 2560 ng·h/mL.
